From ChEMBL document CHEMBL5712901, “DOT1L inhibition blocks multiple myeloma cell proliferation by suppressing IRF4-MYC signaling” (2019)
The source made the active and inactive calls. The calls are words filed in the database; no cut-off is given here.

Columns and labels:
Type in all cases: functional, cell-based
Settings in all cases: time <= 14.0 day
RPMI-8226 = experiment: Antiproliferative activity against human RPMI-8226 cells treated upto 14 days with replacement of fresh medium containing drug every 3 to 4 days by cell counting kit-8 method
Summary of the method: (§1)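 Screen of histone methylation modifier inhibitors in 6-well plates at 3 × 10^4 to 1 × 10^5 cells/well. Drug at 1 μM or DMSO for up to 14 days, with medium and drug refreshed every 3-4 days. CCK-8 read on days 3-4 and 11-14. Values normalized to DMSO; mean of 5 replications ± SEM; unpaired two-sided t-test.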

U-266 = experiment: Antiproliferative activity against human […] cells treated upto 14 days with replacement of fresh medium containing drug every 3 to 4 days by cell counting kit-8 method; summary of the method: as §1
KMS-12-PE = experiment: Antiproliferative activity against human KMS-12-PE cells treated upto 14 days with replacement of fresh medium containing drug every 3 to 4 days by cell counting kit-8 method; summary of the method: as §1
KMS-12-BM = experiment: Antiproliferative activity against human KMS-12-BM cells treated upto 14 days with replacement of fresh medium containing drug every 3 to 4 days by cell counting kit-8 method
Summary of the method: (§2)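 Screen of histone methylation modifier inhibitors: myeloma cells seeded at 3 × 10^4 to 1 × 10^5 cells/well, exposed to 1 μM inhibitor or DMSO for up to 14 days. Viability read by CCK-8 absorbance at early (days 3-4) and late (days 11-14) time points, normalized to DMSO; means of 5 replications, SEM, unpaired two-sided t-test.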

MM1.S = experiment: Antiproliferative activity against human MM1.S cells treated upto 14 days with replacement of fresh medium containing drug every 3 to 4 days by cell counting kit-8 method; summary of the method: as §2

## O=C(O)c1ccc(CN2CCC(CN[C@@H]3C[C@H]3c3ccccc3)CC2)cc1
RPMI-8226
  Activity: inactive
U-266
  Activity: inactive

## CC[C@H](C)n1cc(C)c2c(C(=O)NCc3c(C)cc(C)[nH]c3=O)cc(-c3ccc(N4CCNCC4)nc3)cc21
KMS-12-PE
  Activity: inactive

## COc1cc2c(NC3CCN(C(C)C)CC3)nc(C3CCCCC3)nc2cc1OCCCN1CCCC1
KMS-12-PE
  Activity: inactive

## N[C@@H]1C[C@H]1c1cc(F)cc(F)c1OCc1ccccc1
KMS-12-BM
  Activity: inactive
MM1.S
  Activity: inactive
